PubChem BioAssay AID624338 (The Scripps Research Institute Molecular Screening Center, 2012)
Active and inactive are the calls of the source.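 How the source made its calls: active means inhibition of a cysteine-free insulin-degrading enzyme mutant that persists after dilution, so judged irreversible; inactive means inhibition weakens or vanishes on dilution, so reversible.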

Molecular target: Insulin-degrading enzyme (Homo sapiens) (UniProt P14735)
Assay: reversibility of cysteine-free IDE inhibition, late-stage follow-up, mechanism study for IDE inhibitor project, biochemical, cysteine-free mutant, FRET1 substrate, round 2 (AID 624338)
Details: recombinant CF-IDE, FRET1 substrate fluorescence, reversibility by dilution
Procedure, shortened: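 System: CF-IDE enzyme; amount: 1 nM enzyme; also added: FRET1 peptide substrate at 1 µM; medium: pH 7.4 buffer; doses: 10 semilog doses from 100 µM; incubation: room temperature reaction; control set: DMSO-only wells as 100%, enzyme-free wells as 0%; replicates: triplicate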

Insulin-degrading enzyme (Homo sapiens), sequence (P14735 whole entry, looked up): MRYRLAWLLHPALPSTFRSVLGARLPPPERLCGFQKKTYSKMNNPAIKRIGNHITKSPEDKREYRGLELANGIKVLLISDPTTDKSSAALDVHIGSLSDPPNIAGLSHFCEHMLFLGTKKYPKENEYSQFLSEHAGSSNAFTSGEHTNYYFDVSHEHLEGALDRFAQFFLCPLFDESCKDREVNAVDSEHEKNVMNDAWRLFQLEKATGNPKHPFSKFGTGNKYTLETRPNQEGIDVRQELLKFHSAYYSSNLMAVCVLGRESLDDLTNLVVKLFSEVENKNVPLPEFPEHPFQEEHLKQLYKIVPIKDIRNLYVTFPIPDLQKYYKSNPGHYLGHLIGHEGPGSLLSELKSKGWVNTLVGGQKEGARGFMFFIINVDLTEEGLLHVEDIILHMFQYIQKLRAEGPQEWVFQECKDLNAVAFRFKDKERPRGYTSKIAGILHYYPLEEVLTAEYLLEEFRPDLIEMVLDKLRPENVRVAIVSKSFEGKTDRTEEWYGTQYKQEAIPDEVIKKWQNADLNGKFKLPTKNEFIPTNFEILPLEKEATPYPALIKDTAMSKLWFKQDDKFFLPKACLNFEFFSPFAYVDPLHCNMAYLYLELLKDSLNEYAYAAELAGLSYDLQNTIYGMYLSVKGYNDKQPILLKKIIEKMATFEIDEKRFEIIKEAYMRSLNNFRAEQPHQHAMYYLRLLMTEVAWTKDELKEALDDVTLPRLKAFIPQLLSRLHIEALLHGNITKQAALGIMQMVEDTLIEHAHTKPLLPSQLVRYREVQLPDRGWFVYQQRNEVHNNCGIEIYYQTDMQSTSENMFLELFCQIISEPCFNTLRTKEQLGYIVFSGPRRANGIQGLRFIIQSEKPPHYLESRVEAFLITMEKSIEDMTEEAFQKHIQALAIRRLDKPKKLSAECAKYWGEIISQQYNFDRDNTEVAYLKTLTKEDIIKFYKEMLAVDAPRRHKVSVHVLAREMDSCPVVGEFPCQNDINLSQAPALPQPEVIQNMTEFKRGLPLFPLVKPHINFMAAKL

SMILES | outcome
O=C(c1ccc(Oc2ccccc2)cc1)N1CCN(C(=O)C2COc3ccccc3O2)CC1 (stereo not given) | inactive
COc1ccc(C(=O)N2CCN(C(=O)CCc3c[nH]c4ccccc34)CC2)cc1OC | inactive
c1coc(Cn2c(SCc3nc4ccccc4[nH]3)nnc2-c2ccco2)c1 | inactive
O=C(c1ccc2nc(C(F)(F)F)[nH]c2c1)N1CCN(C(=O)C2COc3ccccc3O2)CC1 (stereo not given) | inactive
Cc1nc(COc2ccc(C(=O)N3CCN(C(=O)C4COc5ccccc5O4)CC3)cc2)cs1 (stereo not given) | inactive
c1coc(Cn2c(SCc3nc4ccccc4[nH]3)nnc2-c2cnccn2)c1 | inactive
COc1ccc(C(=O)N2CCN(C(=O)C(c3ccccc3)c3ccccc3)CC2)cc1OC | inactive
Clc1ccc(COCc2nnc(SCc3nc4ccccc4[nH]3)n2Cc2ccco2)cc1 | inactive
Cc1ccc(-c2nnc(SCc3nc4ccccc4[nH]3)n2Cc2ccco2)cc1 | inactive
COc1ccc(C(=O)N2CCN(C(=O)C3CC(=O)N(c4ccccc4)C3)CC2)cc1OC (stereo not given) | inactive
COc1ccc(C(=O)N2CCN(C(=O)COc3ccccc3)CC2)cc1OC | inactive
COc1cccc(C(=O)N2CCN(C(=O)C3COc4ccccc4O3)CC2)c1 (stereo not given) | inactive
COc1ccc(C(=O)N2CCN(C(=O)C3COc4ccccc4O3)CC2)cc1 (stereo not given) | inactive
c1coc(Cn2c(SCc3nc4ccccc4[nH]3)nnc2-c2cccs2)c1 | inactive
COc1ccc(C(=O)N2CCN(C(=O)COc3ccc(C)cc3)CC2)cc1OC | inactive
O=C(c1ccc(Oc2ccc(F)cc2)cc1)N1CCN(C(=O)C2COc3ccccc3O2)CC1 (stereo not given) | inactive

The remaining lines, values ahead:

outcome | SMILES
inactive | CCOc1ccc(C(=O)N2CCN(C(=O)C3COc4ccccc4O3)CC2)cc1 (stereo not given)
inactive | c1ccc(-c2nnc(SCc3nc4ccccc4[nH]3)n2Cc2ccco2)nc1
inactive | COc1cc(C(=O)N2CCN(C(=O)C3COc4ccccc4O3)CC2)cc(Cl)c1OC (stereo not given)
inactive | COc1ccc(C(=O)N2CCN(C(=O)COc3ccc(Cl)cc3)CC2)cc1OC
inactive | O=C(c1ccc(OCC2CCCO2)cc1)N1CCN(C(=O)C2COc3ccccc3O2)CC1 (stereo not given)
inactive | Cc1ccc(COCc2nnc(SCc3nc4ccccc4[nH]3)n2Cc2ccco2)cc1
inactive | c1ccc(-c2nnc(SCc3nc4ccccc4[nH]3)n2Cc2ccco2)cc1
inactive | CC(=O)Nc1ccccc1C(=O)N1CCN(C(=O)C2COc3ccccc3O2)CC1 (stereo not given)
inactive | COc1ccc(OCC(=O)N2CCN(C(=O)c3ccc(OC)c(OC)c3)CC2)cc1
